# Experimental data taken from ChEMBL document CHEMBL1145075, “A new class of diamine-based human histamine H3 receptor antagonists: 4-(aminoalkoxy)benzylamines” (J Med Chem, 2003).
# What was measured:
# [1] = molecular target: T1, Histamine H3 receptor (Homo sapiens, UniProt Q9Y5N1); experiment: In vitro binding affinity for human Histamine H3 receptor by displacing N-[3H]-methylhistamine in SK-N-MC cells was determined; format: cell-based
# Outline: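 Cloned human H3 receptor stably expressed in SK-N-MC cells; binding run per an earlier published procedure.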
# [2] = Human plasma protein binding activity was determined; format: ADME, cell-free
# Outline: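 Human plasma protein binding measured by an outside contract laboratory.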
# [3] = molecular target: Histamine H3 receptor (Rattus norvegicus, UniProt Q9QYN8); experiment: In vitro binding affinity for rat Histamine H3 receptor by displacing N-[3H]-methylhistamine in rat cortex membranes was determined
# Histamine H3 receptor (Rattus norvegicus, UniProt Q9QYN8), sequence (Q9QYN8 whole entry): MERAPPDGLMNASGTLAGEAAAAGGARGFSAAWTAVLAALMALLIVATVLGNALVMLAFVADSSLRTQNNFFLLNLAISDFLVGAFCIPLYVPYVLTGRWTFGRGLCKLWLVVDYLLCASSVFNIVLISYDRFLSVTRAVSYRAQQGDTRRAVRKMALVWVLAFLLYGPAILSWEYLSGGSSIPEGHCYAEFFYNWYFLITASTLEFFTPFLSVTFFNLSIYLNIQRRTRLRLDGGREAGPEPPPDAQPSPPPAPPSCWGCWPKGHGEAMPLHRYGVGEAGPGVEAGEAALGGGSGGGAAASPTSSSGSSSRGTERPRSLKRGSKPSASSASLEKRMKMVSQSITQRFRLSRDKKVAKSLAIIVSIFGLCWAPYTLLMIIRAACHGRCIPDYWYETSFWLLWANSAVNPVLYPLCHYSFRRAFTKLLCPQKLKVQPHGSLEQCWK
# [4] = stabilit in human liver microsome expressed as Half life; format: ADME; details: liver microsomes
# Outline: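 Stability in human liver microsomes measured by an outside contract laboratory; reported as half-life.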
# [5] = molecular target: T1, Histamine H3 receptor; experiment: Histamine-induced inhibition of forskolin- stimulated cAMP accumulation in SK-N-MC cells overexpressing the human Histamine H3 receptor; format: functional, cell-based; details: read-out: pA2 (converted)
# Outline: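 SK-N-MC sublines stably expressing human H3 receptor plus β-galactosidase reporter driven by multiple cAMP responsive elements. Compound added to media, forskolin (5 μM final) 5 min later, then 6 h at 37 °C. Cells PBS-washed, lysed, color developed with chlorophenol red β-D-galactopyranoside, absorbance 570 nm. pA2 from Schild regression of EC50 values.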
# T1 sequence (Q9Y5N1 whole entry): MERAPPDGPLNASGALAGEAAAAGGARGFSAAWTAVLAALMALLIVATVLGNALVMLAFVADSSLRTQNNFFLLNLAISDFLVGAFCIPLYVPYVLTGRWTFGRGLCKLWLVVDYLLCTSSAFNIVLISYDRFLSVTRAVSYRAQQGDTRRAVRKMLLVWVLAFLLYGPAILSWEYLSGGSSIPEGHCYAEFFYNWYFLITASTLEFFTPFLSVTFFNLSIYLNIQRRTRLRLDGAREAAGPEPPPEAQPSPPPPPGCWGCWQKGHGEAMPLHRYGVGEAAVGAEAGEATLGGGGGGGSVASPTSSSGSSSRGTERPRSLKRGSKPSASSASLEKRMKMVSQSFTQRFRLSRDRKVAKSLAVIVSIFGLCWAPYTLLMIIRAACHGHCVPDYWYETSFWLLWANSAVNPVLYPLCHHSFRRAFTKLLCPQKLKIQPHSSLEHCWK
SMILES,Ki [1] [nM],also measured
CCN(CC)CCOc1ccc(CN2CCCCC2)cc1,50.1,–
c1cc(OCCCC2CCCCC2)ccc1CN1CCCCC1,631,–
c1cc(OCCCN2CCCCC2)ccc1CN1CCCCC1 [JNJ-5207852],–,Binding [2]: 54%; Ki [3]: 0.457 nM; half-life [4]: > 24 h
c1cc(OCCCN2CCOCC2)ccc1CN1CCCCC1,2.29,–
NC(=O)C1CCN(Cc2ccc(OCCCN3CCCCC3)cc2)CC1,0.955,–
CN(C)CCOc1ccc(CN2CCCCC2)cc1,3.89,Kb [5]: 10.5 nM
c1cc(OCCN2CCCCC2)ccc1CN1CCCCC1,8.91,Kb [5]: 8.91 nM
CCN(CC)CCCOc1ccc(CN2CCCCC2)cc1,1.23,–

# Continued, in another order:
Ki [1] [nM],SMILES,also measured
50.1,c1cc(OCCCN2CCCCC2)ccc1CC1CCCCC1,–
1.7,c1ccc2c(c1)CCN(Cc1ccc(OCCCN3CCCCC3)cc1)C2,–
8.32,c1ccc(NCc2ccc(OCCCN3CCCCC3)cc2)cc1,–
1.51,c1ccc(CC2CCN(Cc3ccc(OCCCN4CCCCC4)cc3)CC2)cc1,–
0.933,CN(C)Cc1ccc(OCCCN2CCCCC2)cc1,–
0.871,c1cc(OCCCN2CCCCC2)ccc1CN1CCOCC1,Kb [5]: 0.537 nM
0.832,c1ccc2c(c1)CCC2NCc1ccc(OCCCN2CCCCC2)cc1 (stereo not given),–
1.35,CN1CCN(Cc2ccc(OCCCN3CCCCC3)cc2)CC1,–
0.741,OC1CCN(Cc2ccc(OCCCN3CCCCC3)cc2)CC1,Kb [5]: 0.229 nM
0.513,c1cc(OCCCN2CCCCC2)ccc1CNC1CCCCC1,Kb [5]: 0.195 nM
